From PubChem
In the library only some 2.3% were active in any assay of this set; here they are far more common.
TRPC6 act – mouse TRPC6 channel activation | HEK293-TRPC6 membrane potential dye fluorescence; active compounds read high | Q61143 | B-score at 10 µM | 0.13% of 310,000 active | AID 2550;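 active means B-score of the integrated fluorescence ratio above library mean plus 3 SD, and starting fluorescence ratio within library mean plus 5 SD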;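 further: higher score means more depolarization so channel activation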
TRPC4 agonist – activators of mouse TRPC4 channel; HEK293 TRPC4beta/mu-opioid, Fluo4 calcium fluorescence; active compounds read high; B-score at 10 µM; 0.49% of 310,000 active; AID 2237;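 active means B-score above 5 SD of library B-scores, and initial fluorescence ratio not above library mean plus 5 SD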;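 further: positive B-score marks a calcium rise read as TRPC4 activation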
Target sequence (Q9QUQ5 whole entry, looked up): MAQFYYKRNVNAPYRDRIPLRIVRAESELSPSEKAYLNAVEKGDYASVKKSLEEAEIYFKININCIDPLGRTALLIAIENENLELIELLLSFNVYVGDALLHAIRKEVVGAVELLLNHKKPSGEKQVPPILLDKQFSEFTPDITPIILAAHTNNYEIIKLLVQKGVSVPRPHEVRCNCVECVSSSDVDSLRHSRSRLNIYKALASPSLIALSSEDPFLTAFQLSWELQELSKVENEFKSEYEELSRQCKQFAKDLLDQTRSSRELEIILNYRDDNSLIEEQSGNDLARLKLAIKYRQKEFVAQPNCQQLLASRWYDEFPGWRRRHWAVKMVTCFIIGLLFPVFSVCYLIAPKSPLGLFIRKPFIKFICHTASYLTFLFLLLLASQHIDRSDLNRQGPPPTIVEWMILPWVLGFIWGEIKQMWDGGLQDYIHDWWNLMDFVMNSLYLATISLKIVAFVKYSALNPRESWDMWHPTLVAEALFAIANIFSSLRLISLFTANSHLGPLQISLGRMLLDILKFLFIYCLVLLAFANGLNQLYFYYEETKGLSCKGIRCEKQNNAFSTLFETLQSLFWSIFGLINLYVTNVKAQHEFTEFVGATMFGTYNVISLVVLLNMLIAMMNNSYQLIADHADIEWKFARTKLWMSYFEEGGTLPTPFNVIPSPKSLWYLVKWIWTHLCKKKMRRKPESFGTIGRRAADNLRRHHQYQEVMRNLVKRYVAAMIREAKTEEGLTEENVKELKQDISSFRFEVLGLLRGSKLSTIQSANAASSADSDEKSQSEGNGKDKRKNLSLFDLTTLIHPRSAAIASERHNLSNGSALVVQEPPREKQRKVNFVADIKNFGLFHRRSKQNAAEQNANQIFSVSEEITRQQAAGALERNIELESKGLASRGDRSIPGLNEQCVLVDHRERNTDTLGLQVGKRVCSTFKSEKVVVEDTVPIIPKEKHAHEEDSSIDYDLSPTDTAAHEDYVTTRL
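System: HEK293 cells stably co-expressing mouse TRPC4beta and mu-opioid receptor; Schedule: Fluo4 dye loading 45 min at room temperature, 110 s recording; Detection: Fluo4 fluorescence, kinetic; Evaluation: B-scored integrated calcium fluorescence ratio; Controls: buffer (low) and maximal DAMGO (high).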
TRPC6 inhibitor – inhibitors of mouse TRPC6 channel; Q61143; HEK293-TRPC6, membrane potential dye, ACh-evoked depolarization; active compounds read low; B-score at 10 µM; 1.1% of 310,000 active; AID 2553;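 active means B-score under library mean minus 3 SD, initial fluorescence not abnormally high, positive integrated signal ratio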;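 further: B-score derived from integrated fluorescence ratio over the kinetic read; more negative B-score means stronger inhibition of depolarization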
TRPC4 block – TRPC4 (mouse) channel inhibition; HEK293 TRPC4beta/mu-opioid, DAMGO-evoked Fluo4 calcium flux; active compounds read low; B-score at 10 µM; 0.39% of 300,000 active; Q9QUQ5;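 active means B-score over 3 SD under the library average, no early fluorescence shift, positive overall ratio signal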
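Assay system: HEK293 cells with stable TRPC4beta plus mu-opioid receptor expression. Dosing: single dose. Measured by: Fluo4 Ca2+ flux fluorescence. Also added: DAMGO in two steps, submaximal then maximal. Read-out: B score from integrated Fluo4 fluorescence ratio.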
TRPC4 PAM – TRPC4 (mouse) allosteric potentiation; B-score at 10 µM; 0.42% of 310,000 active; AID 2227; Q9QUQ5; HEK293 TRPC4beta/mu-opioid, DAMGO EC20, Fluo-4 Ca2+ flux; active compounds read high;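 active means B-score of calcium response area above 5 SD of library B-scores, with initial fluorescence ratio within 5 SD of library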
TRPC4 sel inh 2 – mouse TRPC4 off-target activity of TRPC6 inhibitors, second screen; 42% of 920 active; inhibition, % at 10 µM; shares compounds with TRPC6 inhibitor; AID 2776; HEK293 TRPC4/MOR, membrane potential dye fluorescence; channel activated by saturating DAMGO dose;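 active means compounds whose fluorescence signal differed from control wells by over 3 SD, either direction, in both duplicate plates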
TRPC4 spec – tests whether TRPC6 inhibitors also affect mouse TRPC4; 61% of 920 active; activity change, negative = inhibition, % at 10 µM; HEK293 TRPC4/mu-opioid, membrane potential fluorescence; shares compounds with TRPC6 inhibitor;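 active means rise or fall in signal beyond 3 SD of buffer-only wells in both replicate plates, either sign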;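 further: integrated kinetic ratio of fluorescence range over baseline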
HEK293 MPD ctr 2-1 – parental HEK293 nonspecific activity of TRPC6 inhibitors, second screen. shares compounds with TRPC6 inhibitor. parental HEK293 membrane potential dye fluorescence; maximal acetylcholine challenge after compound addition. signal change vs control, % at 10 µM. 31% of 920 active. AID 2779;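 active means membrane potential signal moving either way by over 3 SD of the maximum-effect control, in both duplicate plates, meaning non-specific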
HEK293 MPD ctr-1 – checks TRPC6 inhibitor effects in parental HEK293 cells | shares compounds with TRPC6 inhibitor | parental HEK293 membrane potential dye fluorescence | membrane potential signal change, % at 10 µM | 60% of 920 active;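 active means membrane potential signal shifting up or down by more than 3 SD of buffer-only wells, on both duplicate plates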
HEK293 MPD ctr-2 – counter-screen for TRPC6 modulators: effect in parental HEK293 cells; membrane potential dye fluorescence; membrane potential signal change, % at 10 µM; 51% of 2,400 active; shares compounds with TRPC6 inhibitor;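 active means membrane potential signal moves up or down beyond 5 SD from buffer-only wells, on both duplicate plates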
HEK293 MPD ctr 2-2 – second check of TRPC6 modulator effects in parental HEK293 cells. shares compounds with TRPC6 inhibitor. membrane potential dye fluorescence; after compound, maximal acetylcholine stimulation. inhibition, % at 10 µM. 14% of 2,400 active;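 active means membrane potential signal drops by more than 5 SD from the mean control signal, in both duplicate plates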
TRPC4/MOR mod – tests whether TRPC6 modulators also affect mouse TRPC4. HEK293 TRPC4/mu-opioid, membrane potential fluorescence. percent change from control (negative = decrease, positive = increase), % at 10 µM. AID 488927. shares compounds with TRPC6 inhibitor. 69% of 2,400 active;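 active means membrane potential signal moved up or down beyond 5 SD of buffer control wells, in both duplicate plates, actives on both sides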
TRPC4/MOR inh 2 – second check of whether TRPC6 modulators also affect mouse TRPC4. shares compounds with TRPC6 inhibitor. 55% of 2,400 active. inhibition, % at 10 µM. HEK293 TRPC4/mu-opioid, membrane potential dye fluorescence; stimulated with maximal-effect DAMGO. AID 488928;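 active means drop in membrane potential signal beyond 5 SD of the control wells in both duplicate plates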;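 further: TRPC4 counter screen for TRPC6 hits run under conditions tuned for TRPC6 not TRPC4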
TRPC6 inh conf – confirmation of mouse TRPC6 inhibitors. shares compounds with TRPC6 inhibitor. inhibition, % at 10 µM. 43% of 3,300 active. HEK293-TRPC6, membrane potential dye, ACh-evoked depolarization;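 active means fluorescence ratio falls more than 5 SD below the full-stimulation control mean, in both duplicate runs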;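 further: integrated fluorescence ratio of peak minus minimum over baseline after agonist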
TRPC6 act confirm – confirmation of mouse TRPC6 activators; activation, % at 10 µM; shares compounds with TRPC6 inhibitor; HEK293-TRPC6 membrane potential dye fluorescence, FDSS; 11% of 2,800 active;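 active means ratio signal rise beyond 5 SD above unstimulated control wells' mean, seen in both duplicate runs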
Each line names hits and unclear results; the compound was inactive in the other large screens (follow-up assays come after a bar, where shown).

Cc1ccccc1C(=O)N1CCN(c2ccc([N+](=O)[O-])c(N3CCOCC3)c2)CC1	TRPC6 inhibitor -5.4 | HEK293 MPD ctr-2 inactive | HEK293 MPD ctr 2-2 inactive | TRPC4/MOR mod inactive | TRPC4/MOR inh 2 inactive | TRPC6 inh conf inactive | TRPC6 act confirm inactive
CN(C)CCCN(C(=O)c1ccco1)c1nc(-c2ccc(Cl)cc2)cs1	TRPC6 inhibitor -7.3, TRPC4 block -6 | TRPC4 sel inh 2 12% | TRPC4 spec inactive | HEK293 MPD ctr 2-1 inactive | HEK293 MPD ctr-1 -152% | TRPC6 inh conf inactive | TRPC6 act confirm inactive
Cc1nc(Cl)c(C(=O)NCc2ccccc2)c(C)c1Cl	none
Cc1cc(NC(=O)c2ccccc2-c2ccccc2)ccc1Br	none
CCN(CC)CCCCN1c2ccccc2Sc2ccccc21	TRPC6 inhibitor -6.5 | HEK293 MPD ctr-2 inactive | HEK293 MPD ctr 2-2 inactive | TRPC4/MOR mod inactive | TRPC4/MOR inh 2 69% | TRPC6 inh conf 48% | TRPC6 act confirm inactive
CN(C)CCOC(=O)/C(=C/c1cn(C)c2ccccc12)NC(=O)c1ccccc1	TRPC6 inhibitor -7.7 | TRPC4 sel inh 2 inactive | TRPC4 spec inactive | HEK293 MPD ctr 2-1 inactive | HEK293 MPD ctr-1 inactive | TRPC6 inh conf inactive | TRPC6 act confirm inactive
COc1ccc(NC(=O)CSCC(=O)N(C)CC(=O)Nc2ccc(Cl)c(C(F)(F)F)c2)cc1	none
COc1ccccc1N1CCN(C2CCCCC2NS(=O)(=O)c2ccc(Cl)cc2)CC1 (stereo unspecified)	none
CN(C)CCCNc1ccc(-c2nn(C)c(=O)c3ccccc23)cc1[N+](=O)[O-]	TRPC6 inhibitor -7.92 | TRPC4 sel inh 2 44.0% | TRPC4 spec -26.2% | HEK293 MPD ctr 2-1 inactive | HEK293 MPD ctr-1 -243.5% | TRPC6 inh conf inactive | TRPC6 act confirm inactive
Cc1cc(=O)n2c3ccccc3n(CC(O)CN3CCCCC3)c2c1C#N (stereo unspecified)	TRPC6 inhibitor -8.3 | TRPC4 sel inh 2 50% | TRPC4 spec -21% | HEK293 MPD ctr 2-1 inactive | HEK293 MPD ctr-1 -365% | TRPC6 inh conf 63% | TRPC6 act confirm inactive
CC(C)c1cc(C(=O)N2CCCC(Nc3ccc(F)cc3)C2)nc(N)n1 (stereo unspecified)	TRPC6 inhibitor -5.9 | HEK293 MPD ctr-2 inactive | HEK293 MPD ctr 2-2 inactive | TRPC4/MOR mod inactive | TRPC4/MOR inh 2 inactive | TRPC6 inh conf inactive | TRPC6 act confirm inactive
C=CCn1c(=O)c2ccccc2n2c(SCC(=O)NC)nnc12	none
Cc1cc(N2CCOCC2)nc2ccc(NC(=O)CCC(=O)N3CCN(c4ccccc4)CC3)cc12	none
COc1ccc2c(c1)CCc1c(C(=O)N3CCCc4ccccc43)noc1-2	none
Cc1ccc(C(OCC(C)(C)C[N+](C)(C)C)c2ccccc2)cc1 (stereo unspecified)	TRPC6 inhibitor -8.1 | TRPC4 sel inh 2 inactive | TRPC4 spec inactive | HEK293 MPD ctr 2-1 19% | HEK293 MPD ctr-1 inactive | TRPC6 inh conf inactive | TRPC6 act confirm inactive
Oc1ccc(-c2[nH]ncc2-c2cccc3cccnc23)c(O)c1	none
Cc1oc(-c2ccccc2F)nc1CN1CCC(C(=O)NC2CCCc3ccccc32)CC1 (stereo unspecified)	TRPC6 inhibitor -8.8 | TRPC4 sel inh 2 34% | TRPC4 spec 29% | HEK293 MPD ctr 2-1 293% | HEK293 MPD ctr-1 9.1% | TRPC6 inh conf inactive | TRPC6 act confirm inactive
Cc1ccc(S(=O)(=O)N2CCN(C(=O)c3cccc(F)c3)CC2)cc1	TRPC6 inhibitor -6.1 | HEK293 MPD ctr-2 inactive | HEK293 MPD ctr 2-2 inactive | TRPC4/MOR mod inactive | TRPC4/MOR inh 2 inactive | TRPC6 inh conf 70%
Cc1c(C)n(CCc2ccccc2)c2ncnc(NCCCN(C)C)c12	TRPC6 inhibitor -6.32 | HEK293 MPD ctr-2 -70.5% | HEK293 MPD ctr 2-2 inactive | TRPC4/MOR mod -22.0% | TRPC4/MOR inh 2 58.0% | TRPC6 inh conf 57.5% | TRPC6 act confirm inactive
COc1ccccc1/C=C/CN1CCC(Oc2ccc(C(=O)N3CCCCC3)cc2)CC1	TRPC6 inhibitor -5.76 | HEK293 MPD ctr-2 240.0% | HEK293 MPD ctr 2-2 inactive | TRPC4/MOR mod 21.5% | TRPC4/MOR inh 2 79.5% | TRPC6 inh conf 51.0%
CN(C)c1nc(Nc2ccccc2)nc(N(C)C)n1	none
CC(CNC(=O)Cn1ccc2cc(S(=O)(=O)N3CCCC3)ccc21)c1ccccc1 (stereo unspecified)	none
CCN1CCN(c2nc3c(c(=O)[nH]c(=O)n3C)n2CCCc2ccccc2)CC1	none
CC(O)c1nc2ccccc2n1C(C)c1ccccc1 (stereo unspecified)	none
O=C1NC(=Nc2ccccc2Cl)S/C1=C\c1cc([N+](=O)[O-])ccc1O	TRPC6 act 33.6, TRPC4 agonist 82 | HEK293 MPD ctr-2 active | HEK293 MPD ctr 2-2 inactive | TRPC4/MOR mod 380.0% | TRPC4/MOR inh 2 65.0% | TRPC6 inh conf inactive | TRPC6 act confirm 657.5%
O=c1cc(-c2ccc(Cl)c(Cl)c2)[nH][nH]1	TRPC6 inhibitor -5.1 | HEK293 MPD ctr-2 inactive | HEK293 MPD ctr 2-2 inactive | TRPC4/MOR mod inactive | TRPC4/MOR inh 2 inactive | TRPC6 inh conf inactive | TRPC6 act confirm inactive
CN1CCCN=C1COC(=O)C(O)(c1ccccc1)C1CCCCC1 (stereo unspecified)	TRPC6 inhibitor -6.96 | TRPC4 sel inh 2 inactive | TRPC4 spec 0.2% | HEK293 MPD ctr 2-1 36.5% | HEK293 MPD ctr-1 inactive | TRPC6 inh conf 91.2% | TRPC6 act confirm inactive
Fc1ccc(COc2ccccc2CNCc2ccncc2)cc1	none
CCCOc1cccc(-c2cc(C(=O)N/N=C/c3cccnc3)c3ccccc3n2)c1	none
